Our source for the IC50 values is ChEMBL document CHEMBL1142126, “Triterpenoid pyrazines and benzopyrazines with cytotoxic activity” (J Nat Prod, 2007).

Assay [1] concerns CCRF-CEM. The assay can be described thus: Cytotoxicity against human CEM cells after 72 hrs by MTT assay. Format: cell-based. In outline: (§1)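 Cells seeded at 2500-30 000 per well depending on growth characteristics, preincubated 24 h at 37 °C, 5% CO2. Compounds dissolved in 10% DMSO, added as four-fold dilutions, quadruplicate. 72 h exposure at 37 °C, 5% CO2, 100% humidity. MTT added for 1-4 h, formazan dissolved in 10% aqueous SDS (pH 5.5) overnight at 37 °C, OD 540 nm. Survival relative to control wells; TCS50 taken from dose-response curves.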

Assay [2] has as its system A549. Briefly: Cytotoxicity against human A549 cells after 72 hrs by MTT assay. To be noted: A549, 72 h. It is filed as cell-based. In outline:
as §1

Assay [3] has as its system HT-29. The assay can be described thus: Cytotoxicity against human HT29 cells after 72 hrs by MTT assay. To be noted: HT-29, 72 h. Format: cell-based. The gist of the method: as §1
The test system of assay [4] is K562. Briefly: Cytotoxicity against human K562 cells after 72 hrs by MTT assay. Format: cell-based. The following applies: K562, 72 h. The gist of the method: as §1
Assay [5] in a line: Cytotoxicity against human Pgp-positive multidrug-resistant K562-tax cells after 72 hrs by MTT assay. It is filed as ADME, cell-based. In outline:
as §1

The test system of assay [6] is PC-3. Briefly: Cytotoxicity against human PC3 cells after 72 hrs by MTT assay. It is filed as cell-based. To be noted: PC-3, 72 h. In outline: as §1
In assay [7] the test system is SK-MEL-2. Briefly: Cytotoxicity against human SK-MEL-2 cells after 72 hrs by MTT assay. The following applies: SK-MEL-2, 72 h. It is filed as cell-based. In outline:
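Cells seeded at 2500–30 000/well by growth characteristics, preincubated 24 h at 37 °C, 5% CO2; four-fold dilutions of compound (dissolved in 10% DMSO) added, 72 h exposure at 37 °C, 5% CO2, 100% humidity; quadruplicate. MTT 1–4 h, formazan dissolved in 10% SDS (pH 5.5) overnight, OD 540 nm; survival vs control wells, TCS50 from dose–response curves.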

Assay [8] is described as follows: Cytotoxicity against human U87-Mg cells after 72 hrs by MTT assay. Format: cell-based, U-87MG ATCC. To be noted: U-87 MG. In outline:
as §1

Assay [9] in a line: Cytotoxicity against B2-4 cells after 72 hrs by MTT assay. The following applies: Homo sapiens, B2-4, 72 h. Format: cell-based. The gist of the method:
as §1

Assay [10] has as its system CCRF-CEM. The assay can be described thus: Cytotoxicity against daunorubicin-resistant CEM-DNR-bulk cells after 72 hrs by MTT assay. The following applies: Homo sapiens. Format: cell-based. In outline:
as §1

With `C=C(C)[C@@H]1CC[C@]2(C(=O)OC)CC[C@]3(C)[C@H](CC[C@@H]4[C@@]5(C)CCC(=O)C(C)(C)[C@@H]5CC[C@]43C)[C@@H]12` [METHYL BETULONATE], half-maximal inhibition in assay [1] (IC50) was put at 250 µM.

The compound `CC(C)C1=C2CC[C@]3(C)[C@H](CC[C@@H]4[C@H]5[C@H]6O[C@@]5(CCC6(C)C)CC[C@]43C)[C@@]2(C)C(=O)C1=O` yielded an IC50 in assay [1] of 250 µM.

`C=C(C)[C@@H]1CC[C@]2(C(=O)OC)CC[C@]3(C)[C@H](CC[C@@H]4[C@@]5(C)Cc6nccnc6C(C)(C)[C@@H]5CC[C@]43C)[C@@H]12` gave an IC50 in [1] of 250 µM.

`CC(=O)OC[C@@]12CC[C@]3(C)[C@H](CC[C@@H]4[C@@]5(C)CC[C@H](OC(C)=O)C(C)(C)[C@@H]5CC[C@]43C)C1=C(C(C)C)C(=O)C2=O`: the 50% inhibitory concentration (IC50) in assay [1] is 250 µM; in assay [2], 103 µM; in [3], 250 µM; in assay [4], 250 µM; in assay [5], 250 µM; in assay [6] it was 208 µM. The same compound registered an IC50 in assay [7] of 170 µM.

`COC(=O)[C@@]12CC[C@]3(C)[C@H](CC[C@@H]4[C@@]5(C)CCC(OC(C)=O)C(C)(C)[C@@H]5CC[C@]43C)C1=C(C(C)C)c1nc3ccccc3nc12` (some centres undefined) gave an IC50 in [1] of 192 µM.

`CC(=O)OC1CC[C@]2(C)[C@H]3CC[C@H]4C5=C(CC[C@@]4(C)[C@]3(C)CC[C@H]2C1(C)C)c1nccnc1[C@H]5C(C)C` (some centres undefined): in [1], half-maximal inhibition (IC50) required 244 µM.

For `C=C(C)[C@@H]1CC[C@]2(C(=O)O)CC[C@]3(C)[C@H](CC[C@@H]4[C@@]5(C)Cc6nc7ccccc7nc6C(C)(C)[C@@H]5CC[C@]43C)[C@@H]12`, the IC50 in assay [1] worked out at 42 µM; in assay [2] it was 48 µM; in assay [3], 96 µM; in [4], 86 µM; in [5], 118 µM; in [6] it was 64 µM. Inhibition in assay [7] was half-maximal at 192 µM (IC50).

Regarding `CC(C)[C@@H]1CC[C@]2(C(=O)O)CC[C@]3(C)C(CCC4[C@@]5(C)CC[C@H](O)C(C)(C)C5CC[C@]43C)C12` (some centres undefined) [DIHYDROBETULINIC ACID], inhibition in assay [1] was half-maximal at 7 µM (IC50).

The compound `CC1(C)CC[C@]23CC[C@]4(C)[C@H](CC[C@@H]5[C@@]6(C)Cc7nc8ccccc8nc7C(C)(C)[C@@H]6CC[C@]54C)[C@H]2[C@H]1OC3` had an IC50 in assay [1] of 250 µM.

Regarding `CC1(C)CC[C@]23CC[C@]4(C)[C@H](CC[C@@H]5[C@@]6(C)Cc7nccnc7C(C)(C)[C@@H]6CC[C@]54C)[C@H]2[C@H]1OC3`, the IC50 in assay [1] came out at 250 µM.

For the compound `CC(C)C1=C2CC[C@]3(C)[C@H](CC[C@@H]4[C@H]5[C@H]6O[C@@]5(CCC6(C)C)CC[C@]43C)[C@@]2(C)c2nc3ccccc3nc21`, the IC50 in assay [1] is 250 µM.

For `C=C(C)[C@@H]1CC[C@]2(CO)CC[C@]3(C)[C@H](CC[C@@H]4[C@@]5(C)Cc6nc7ccccc7nc6C(C)(C)[C@@H]5CC[C@]43C)[C@@H]12`, in assay [1], the IC50 came out at 178 µM. This IC50 and that of the compound before are within 1.5-fold of each other.

`C=C(C)[C@@H]1CC[C@]2(C(=O)O)CC[C@]3(C)[C@H](CC[C@@H]4[C@@]5(C)CC[C@H](O)C(C)(C)[C@@H]5CC[C@]43C)[C@@H]12` [BETULINIC ACID] showed an IC50 in [1] of 30 µM. This IC50 is about 5.9-fold lower than that of the compound before.

In assay [1], `COC(=O)[C@]12CC[C@@H](C(C)C)[C@@H]1[C@H]1CC[C@@H]3[C@@]4(C)CCC(=O)C(C)(C)[C@@H]4CC[C@@]3(C)[C@]1(C)CC2` [METHYL DIHYDROBETULONATE] displayed an IC50 of 173 µM.

In the case of `CC(C)[C@@H]1CC[C@]2(CO)CC[C@]3(C)[C@H](CC[C@@H]4[C@@]5(C)Cc6nc7ccccc7nc6C(C)(C)[C@@H]5CC[C@]43C)[C@@H]12`, the IC50 in assay [1] is 35 µM.

With `C=C(C)[C@@H]1CC[C@]2(C(=O)O)CC[C@]3(C)[C@H](CC[C@@H]4[C@@]5(C)CCC(=O)C(C)(C)[C@@H]5CC[C@]43C)[C@@H]12` [BETUNOLIC ACID], the 50% inhibitory concentration (IC50) in [1] turned out to be 20 µM; in assay [2], 15 µM; in [3] it was 17 µM; in assay [4], 6 µM; in [5] it was 17 µM; in assay [6] it was 15 µM. In addition, the IC50 was 26 µM in [7] and 159 µM in assay [8].

On to `C=C(C)[C@@H]1CC[C@]2(C(=O)OCOC(=O)C(C)(C)C)CC[C@]3(C)[C@H](CC[C@@H]4[C@@]5(C)Cc6nccnc6C(C)(C)[C@@H]5CC[C@]43C)[C@@H]12`, for which the IC50 in assay [1] was determined as 232 µM; in assay [2] it was 51 µM; in assay [3], 250 µM; in [4], 100 µM; in assay [5] it was 149 µM; in assay [6], 250 µM. This compound came in with an IC50 in [7] of 250 µM.

For the compound `CC(C)[C@@H]1CC[C@]2(C(=O)O)CC[C@]3(C)[C@H](CC[C@@H]4[C@@]5(C)Cc6nc7ccccc7nc6C(C)(C)[C@@H]5CC[C@]43C)[C@@H]12`, the IC50 in assay [1] was determined as 124 µM; in assay [2], 122 µM; in assay [3], 123 µM; in assay [4], 113 µM; in assay [5] it was 117 µM; in assay [6] it was 103 µM. Moreover, the IC50 in assay [8] stood at 148 µM; in assay [9], 99 µM; in [10] it was 198 µM.

`CC1(C)CC[C@]23CC[C@]4(C)[C@H](CC[C@@H]5[C@@]6(C)CC[C@H](O)C(C)(C)[C@@H]6CC[C@]54C)[C@H]2[C@H]1OC3` [ALLOBETULIN] showed an IC50 in [1] of 250 µM.

`CC(C)[C@@H]1CC[C@]2(CO)CC[C@]3(C)[C@H](CC[C@@H]4[C@@]5(C)Cc6nccnc6C(C)(C)[C@@H]5CC[C@]43C)[C@@H]12`: the IC50 in assay [1] was found to be 74 µM.

`C=C(C)[C@@H]1CC[C@]2(C(=O)OCOC(C)=O)CC[C@]3(C)[C@H](CC[C@@H]4[C@@]5(C)Cc6nccnc6C(C)(C)[C@@H]5CC[C@]43C)[C@@H]12`: the IC50 in assay [1] was 12 µM; in assay [2], 1 µM; in [3] it was 77 µM; in [4] it was 2 µM; in assay [5], 35 µM; in assay [6], 35 µM. In assay [7], 69 µM corresponded to half-maximal inhibition (IC50).

`CC1(C)CC[C@]23CC[C@]4(C)[C@H](CC[C@@H]5[C@@]6(C)CCC(=O)C(C)(C)[C@@H]6CC[C@]54C)[C@H]2[C@H]1O3` [ALLOBETULONE]: half-maximal inhibition in assay [1] (IC50) required 250 µM.

As to `CC(C)C1=C2CC[C@]3(C)[C@H](CC[C@H]4C5[C@H]6O[C@@]5(CCC6(C)C)CC[C@]43C)[C@@]2(C)c2nccnc21` (some centres undefined), inhibition in assay [1] was half-maximal at 250 µM (IC50).

On to `COC(=O)[C@@]12CC[C@]3(C)[C@H](CC[C@@H]4[C@@]5(C)CC[C@H](OC(C)=O)C(C)(C)[C@@H]5CC[C@]43C)C1=C(C(C)C)C(=O)C2=O`, for which the IC50 in [1] worked out at 16 µM; in [2], 13 µM; in assay [3], 7 µM; in assay [4] it was 6 µM; in assay [5], 9 µM; in assay [6], 14 µM. In addition, the IC50 is 14 µM in assay [7], 74 µM in assay [8] and 5 µM in assay [10].

Regarding `CC(=O)OC[C@@]12CC[C@]3(C)[C@@H](CC[C@@H]4[C@@]5(C)CCC(OC(C)=O)C(C)(C)[C@@H]5CC[C@]43C)C1=C(C(C)C)c1nc3ccccc3nc12` (some centres undefined), the IC50 in assay [1] was determined as 106 µM; in assay [2], 101 µM; in assay [3], 229 µM; in [4], 70 µM; in assay [5], 234 µM; in [6], 233 µM. The compound also returned an IC50 in assay [7] of 231 µM.

The compound `C=C(C)[C@@H]1CC[C@]2(CO)CC[C@]3(C)[C@H](CC[C@@H]4[C@@]5(C)CC[C@H](O)C(C)(C)[C@@H]5CC[C@]43C)[C@@H]12` [BETULIN] came in with an IC50 in assay [1] of 250 µM.

Regarding `C=C(C)[C@@H]1CC[C@]2(CO)CC[C@]3(C)[C@H](CC[C@@H]4[C@@]5(C)Cc6nccnc6C(C)(C)[C@@H]5CC[C@]43C)[C@@H]12`, in [1], the IC50 was found to be 101 µM.

The compound `CC(=O)OC[C@@]12CC[C@]3(C)[C@H](CC[C@@H]4[C@@]5(C)CCC(OC(C)=O)C(C)(C)[C@@H]5CC[C@]43C)C1=C(C(C)C)c1nccnc12` (some centres undefined) had an IC50 in [1] of 215 µM. This IC50 is about 2.1-fold higher than that of the compound before.

Regarding `COC(=O)[C@]12CC[C@@H](C(C)C)[C@@H]1[C@H]1CC[C@@H]3[C@@]4(C)Cc5nc6ccccc6nc5C(C)(C)[C@@H]4CC[C@@]3(C)[C@]1(C)CC2`, in assay [1], the IC50 came to 250 µM. The IC50 values of the last two compounds are within 1.5-fold of each other.

Take `CC(C)[C@@H]1CC[C@]2(C(=O)O)CC[C@]3(C)[C@H](CC[C@@H]4[C@@]5(C)CCC(=O)C(C)(C)[C@@H]5CC[C@]43C)[C@@H]12` [DIHYDROBETULONIC ACID]: 2 µM corresponded to half-maximal inhibition in assay [1] (IC50).

As for `COC(=O)[C@@]12CC[C@]3(C)[C@@H](CC[C@@H]4[C@@]5(C)CCC(OC(C)=O)C(C)(C)[C@@H]5CC[C@]43C)C1=C(C(C)C)c1nccnc12` (some centres undefined), in assay [1], it took 250 µM to reach half-maximal inhibition (IC50). This IC50 lies about 120-fold higher than the previous one.
